Data taken from ChEMBL document CHEMBL3272245, “Potent reversible anticholinesterase agents. Bis- and mono-N-substituted benzoquinolinium halides” (J Med Chem, 1977).

Tests used:
[1] = molecular target: T1, Butyrylcholinesterase (Equus caballus, UniProt Q9N1N9); test: Reversible mixed-type inhibition of horse serum butyrylcholinesterase using acetylcholine bromide as substrate by Lineweaver-Burk plot analysis
[2] = molecular target: T2, Acetylcholinesterase (Electrophorus electricus, UniProt O42275); test: Reversible mixed-type inhibition of electric eel acetylcholinesterase using acetylcholine bromide as substrate by Lineweaver-Burk plot analysis
[3] = molecular target: T2, Acetylcholinesterase; test: Reversible mixed-type inhibition of electric eel acetylcholinesterase using acetylcholine bromide as substrate assessed as free enzyme-inhibitor complex by Lineweaver-Burk plot analysis
[4] = molecular target: T1, Butyrylcholinesterase; test: Reversible mixed-type inhibition of horse serum butyrylcholinesterase using acetylcholine bromide as substrate assessed as free enzyme-inhibitor complex by Lineweaver-Burk plot analysis
[5] = molecular target: T2, Acetylcholinesterase; test: Mixed-type inhibition of electric eel acetylcholinesterase using acetylcholine bromide as substrate by Lineweaver-Burk plot analysis
[6] = molecular target: T1, Butyrylcholinesterase; test: Mixed-type inhibition of horse serum butyrylcholinesterase using acetylcholine bromide as substrate by Lineweaver-Burk plot analysis
[7] = molecular target: T1, Butyrylcholinesterase; test: Mixed-type inhibition of horse serum butyrylcholinesterase using acetylcholine bromide as substrate assessed as free enzyme-inhibitor complex by Lineweaver-Burk plot analysis
[8] = molecular target: T2, Acetylcholinesterase; test: Mixed-type inhibition of electric eel acetylcholinesterase using acetylcholine bromide as substrate assessed as free enzyme-inhibitor complex by Lineweaver-Burk plot analysis
[9] = molecular target: T2, Acetylcholinesterase; test: Reversible competitive inhibition of electric eel acetylcholinesterase using acetylcholine bromide as substrate assessed as free enzyme-inhibitor complex by Lineweaver-Burk plot analysis
[10] = molecular target: T1, Butyrylcholinesterase; test: Reversible competitive inhibition of horse serum butyrylcholinesterase using acetylcholine bromide as substrate assessed as free enzyme-inhibitor complex by Lineweaver-Burk plot analysis
[11] = molecular target: T2, Acetylcholinesterase; test: Mixed-type inhibition of electric eel acetylcholinesterase using acetylcholine bromide as substrate assessed as […] by Lineweaver-Burk plot analysis
In short: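 Electric eel electric-organ acetylcholinesterase (0.1 unit per 10 mL reaction) added to five inhibitor concentrations each mixed with acetylcholine bromide, e.g. 0.1, 0.15, 0.25, 0.4, 0.8 mM final. Initial hydrolysis rates over 4 min at 25 °C by pH-stat titration. Lineweaver-Burk analysis; Km from inhibitor-free runs.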

T2 sequence (O42275 whole entry): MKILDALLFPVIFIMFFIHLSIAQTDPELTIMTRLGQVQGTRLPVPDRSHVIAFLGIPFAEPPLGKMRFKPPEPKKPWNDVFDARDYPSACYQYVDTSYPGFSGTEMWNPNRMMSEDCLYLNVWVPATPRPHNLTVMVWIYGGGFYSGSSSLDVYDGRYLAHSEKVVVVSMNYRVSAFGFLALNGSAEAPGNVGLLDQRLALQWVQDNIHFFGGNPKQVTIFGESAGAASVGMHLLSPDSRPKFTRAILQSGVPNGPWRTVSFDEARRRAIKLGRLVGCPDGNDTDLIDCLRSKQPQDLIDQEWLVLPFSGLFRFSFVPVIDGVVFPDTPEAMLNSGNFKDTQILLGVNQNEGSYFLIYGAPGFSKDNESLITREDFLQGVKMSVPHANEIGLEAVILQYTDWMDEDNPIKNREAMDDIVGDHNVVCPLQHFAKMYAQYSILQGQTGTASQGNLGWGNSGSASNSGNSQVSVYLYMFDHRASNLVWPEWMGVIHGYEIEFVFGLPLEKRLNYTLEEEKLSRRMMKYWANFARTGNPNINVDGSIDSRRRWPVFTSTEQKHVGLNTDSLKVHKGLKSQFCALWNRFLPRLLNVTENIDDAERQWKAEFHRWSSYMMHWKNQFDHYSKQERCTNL
T1 sequence (Q9N1N9 whole entry): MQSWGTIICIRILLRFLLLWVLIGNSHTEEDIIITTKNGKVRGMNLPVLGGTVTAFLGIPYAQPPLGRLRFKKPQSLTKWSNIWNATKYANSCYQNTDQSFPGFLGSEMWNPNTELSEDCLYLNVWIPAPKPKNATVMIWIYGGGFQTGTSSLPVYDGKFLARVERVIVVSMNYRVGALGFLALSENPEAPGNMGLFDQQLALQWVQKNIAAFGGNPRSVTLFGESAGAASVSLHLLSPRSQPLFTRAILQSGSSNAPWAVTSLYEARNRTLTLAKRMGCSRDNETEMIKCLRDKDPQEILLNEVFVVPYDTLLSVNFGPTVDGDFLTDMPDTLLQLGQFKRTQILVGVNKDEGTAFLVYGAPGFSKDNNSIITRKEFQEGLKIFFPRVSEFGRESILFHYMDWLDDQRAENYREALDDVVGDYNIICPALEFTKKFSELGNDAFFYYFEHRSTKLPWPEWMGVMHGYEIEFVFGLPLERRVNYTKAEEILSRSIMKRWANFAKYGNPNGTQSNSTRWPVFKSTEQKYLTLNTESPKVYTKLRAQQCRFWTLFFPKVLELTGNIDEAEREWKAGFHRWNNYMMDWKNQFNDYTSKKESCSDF

Structure (SMILES) | Ki [1] [µM] | Ki [2] [µM] | Ki [3] [µM] | Ki [4] [µM] | also measured
c1ccc2c(c1)cc1ccccc1[n+]2CCCCCC[n+]1c2ccccc2cc2ccccc21 | 0.024 | 0.0021 | 0.0021 | 0.0073 | –
C[N+](C)(CCCCCC[N+](C)(C)Cc1ccc(-c2ccccc2)cc1)Cc1ccc(-c2ccccc2)cc1 | – | – | – | – | Ki [5]: 120 µM; Ki [6]: 7.9 µM; Ki [7]: 1.5 µM; Ki [8]: 39 µM
c1ccc2c(c1)c[n+](CCCCCC[n+]1cc3ccccc3c3ccccc31)c1ccccc21 | 0.091 | 0.0066 | 0.0066 | 0.027 | –
c1ccc2c(c1)ccc1c2ccc[n+]1CCCCCC[n+]1cccc2c3ccccc3ccc21 | 1.5 | 0.072 | 0.01 | 0.36 | –
c1ccc2c(c1)c[n+](Cc1ccc(C[n+]3cc4ccccc4c4ccccc43)cc1)c1ccccc21 | 0.23 | 0.71 | 0.18 | 0.057 | –
C[n+]1cc2ccccc2c2ccccc21 | 6.4 | 25.5 | 5.6 | 1.1 | –
CCC[n+]1cc2ccccc2c2ccccc21 | 7.5 | 13.6 | 3.2 | 1.3 | –
CC(C)[n+]1cc2ccccc2c2ccccc21 | 4.8 | 97 | 22 | 1.5 | –
CCCCCC[n+]1cc2ccccc2c2ccccc21 | 0.9 | 1.8 | 0.53 | 0.12 | –
c1ccc(C[n+]2cc3ccccc3c3ccccc32)cc1 | 0.26 | 0.95 | 0.25 | 0.061 | –
c1ccc(CC[n+]2cc3ccccc3c3ccccc32)cc1 | 0.31 | 0.78 | 0.28 | 0.054 | –
OCC[n+]1cc2ccccc2c2ccccc21 | 98.4 | 45 | 31 | 37 | –
O=C(O)C[n+]1cc2ccccc2c2ccccc21 | 86 | 72.4 | 12 | 41 | –
CC(=O)OCC[n+]1cc2ccccc2c2ccccc21 | – | – | – | – | Ki [9]: 0.38 µM; Ki [10]: 0.12 µM
C[n+]1cccc2c3ccccc3ccc21 | 34 | 25.4 | 8.9 | 5.4 | –
c1ccc(C[n+]2cccc3c4ccccc4ccc32)cc1 | 5.6 | 37.4 | 9.3 | 0.86 | –
c1ccc(CC[n+]2cccc3c4ccccc4ccc32)cc1 | 4.9 | 18.5 | 1.8 | 0.92 | –
OCC[n+]1cccc2c3ccccc3ccc21 | 210 | 160 | 83 | 79 | –
CC(=O)OCC[n+]1cccc2c3ccccc3ccc21 | – | – | – | – | Ki [9]: 0.95 µM; Ki [10]: 0.82 µM
C[n+]1cccc2ccc3ccccc3c21 | 230 | 140 | 18 | 32 | –
OCC[n+]1cccc2ccc3ccccc3c21 | 410 | 360 | 150 | 110 | –
C[n+]1c2ccccc2cc2ccccc21 | 1.7 | 2.8 | 0.5 | 0.24 | –
OCC[n+]1c2ccccc2cc2ccccc21 | 7.2 | 9.6 | 2.9 | 1.3 | –
CC(=O)OCC[n+]1c2ccccc2cc2ccccc21 | – | – | – | – | Ki [9]: 0.021 µM; Ki [10]: 0.011 µM
CC(=O)OCC[n+]1ccccc1 | – | – | 320 | 120 | Ki [9]: 0.021 µM; Ki [7]: 120 µM; Ki [10]: 0.011 µM; Ki [8]: 320 µM
c1cc[n+](CCCCCC[n+]2ccccc2)cc1 | – | – | – | – | Ki [6]: 620 µM; Ki [7]: 120 µM; Ki [11]: 16000 µM
C[N+](C)(CCCCCC[N+](C)(C)C1c2ccccc2-c2ccccc21)C1c2ccccc2-c2ccccc21 [HEXAFLUORENIUM BROMIDE] | 0.89 | 1.3 | 1.3 | 0.34 | –
